This assay relates to Haemophilus influenzae. As to the kind of experiment: Antimicrobial activity against Haemophilus influenzae Q1 after 24 hrs by broth microdilution method. The format is functional. The settings on record: Q1, 24 h. In a few lines: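 Broth microdilution following NCCLS M7-A4; ATCC strains and clinical isolates from a provincial hospital.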

≈ marks a conversion by molar mass, not a printed value.

As for `CCCC[C@H](CN(O)C=O)C(=O)N1CC=C[C@H]1C(=O)Nc1ccc(F)c[n+]1[O-]`, the MIC was found to be 1 mg/L (≈ 2.54 µM).

(Values after ChEMBL document CHEMBL3352487, “Synthesis, antibacterial activity, and biological evaluation of formyl hydroxyamino derivatives as novel potent peptide deformylase inhibitors against drug-resistant bacteria” (Eur J Med Chem, 2014).)
